{"data": "Experimental data of several laboratories"}
{"Compound": "CCOC(=O)c1nc2ccccc2c(=O)n1Cc1cn(-c2ccc(C(=O)O)cc2)nn1", "organism": "Nakaseomyces glabratus", "test": "microbial growth, broth dilution", "system": "ATCC90030", "setting": "24 h", "quantity": "IC50", "value": "87.7 µg/mL"}
{"Compound": "Cc1ccc(-c2nn(-c3ccccc3)cc2C=c2sc(=CC#N)[nH]c2=O)cc1", "organism": "Bacillus subtilis", "test": "microbial growth, well diffusion", "setting": "100000 µg/mL", "quantity": "inhibition zone", "value": "12 mm"}
{"Compound": "C[C@@H]1[C@H](O)[C@@H](C)/C=C/C=C/C=C/C=C/C=C/C=C/C=C/[C@H](O[C@@H]2O[C@H](C)[C@@H](O)[C@H](N)[C@@H]2O)C[C@@H]2O[C@](O)(C[C@@H](O)C[C@@H](O)[C@H](O)CC[C@@H](O)C[C@@H](O)CC(=O)O[C@H]1C)C[C@H](O)[C@H]2C(=O)O", "organism": "Cryptococcus neoformans", "test": "microbial killing", "system": "ATCC90113", "quantity": "MFC", "value": "1.5 µg/mL"}
{"Compound": "Cc1ccc(-n2cc(Cn3c(C(=O)O)nc4ccccc4c3=O)nn2)cc1", "organism": "Nakaseomyces glabratus", "test": "microbial growth, broth dilution", "system": "ATCC90030", "setting": "24 h", "quantity": "IC50", "value": "288 µg/mL"}
{"Compound": "Cc1c(NC(=O)CC2=NC(=O)CS2)c(=O)n(-c2ccccc2)n1C", "organism": "Bacillus subtilis", "test": "microbial killing, broth dilution", "quantity": "MBC", "value": "2 µg/mL"}
{"Compound": "O=C(O)CN1C(=O)/C(=C/c2ccc(-c3ccc(N(c4ccccc4)c4ccccc4)cc3)c3ccccc23)SC1=S", "organism": "Bacillus subtilis", "test": "microbial killing, broth dilution", "system": "ATCC6633", "quantity": "MBC", "value": "1000 µg/mL"}
{"Compound": "N=C(NCCCCCCNC(=N)NC(=N)Nc1ccc(Cl)cc1)NC(=N)Nc1ccc(Cl)cc1", "organism": "Acanthamoeba polyphaga", "test": "parasite growth, resazurin", "setting": "96 h", "quantity": "IC50", "value": "9.41 µM"}
{"Compound": "CCCCCCC/C=C/C(=O)N1C(=O)/C(=C(\\O)c2ccccc2)C(=O)C1CC(C)C (centres unmarked)", "organism": "Proteus vulgaris", "test": "microbial growth", "system": "ATCC33420", "quantity": "MIC", "value": "> 200 µg/mL"}
{"Compound": "C[C@@H]1[C@H](O)[C@@H](C)/C=C/C=C/C=C/C=C/C=C/C=C/C=C/[C@H](O[C@@H]2O[C@H](C)[C@@H](O)[C@H](N)[C@@H]2O)C[C@@H]2O[C@](O)(C[C@@H](O)C[C@@H](O)[C@H](O)CC[C@@H](O)C[C@@H](O)CC(=O)O[C@H]1C)C[C@H](O)[C@H]2C(=O)O", "organism": "Cryptococcus neoformans", "test": "microbial growth", "system": "ATCC90113", "quantity": "IC50", "value": "0.26 µM"}
{"Compound": "CCCCCCC/C=C/C(=O)N1C(=O)/C(=C(\\O)c2ccc(F)cc2)C(=O)C1CC(C)C (centres unmarked)", "organism": "Proteus vulgaris", "test": "microbial growth", "system": "ATCC33420", "quantity": "MIC", "value": "> 200 µg/mL"}
{"Compound": "CCOC(=O)c1c(N)csc1-c1cn(-c2ccccc2)nc1-c1ccc(C)cc1", "organism": "Bacillus subtilis", "test": "microbial killing, broth dilution", "quantity": "MBC", "value": "0.25 µg/mL"}
{"Compound": "O=C1NC(=S)N/C1=C\\c1ccc(-c2ccc(N(c3ccccc3)c3ccccc3)cc2)c2ccccc12", "organism": "Bacillus subtilis", "test": "microbial killing, broth dilution", "system": "ATCC6633", "quantity": "MBC", "value": "> 1000 µg/mL"}
{"Compound": "CCOC(=O)C=c1[nH]c(=O)c(=Cc2cn(-c3ccccc3)nc2-c2ccccc2)s1", "organism": "Bacillus subtilis", "test": "microbial growth, well diffusion", "setting": "100000 µg/mL", "quantity": "inhibition zone", "value": "14 mm"}
{"Compound": "O=C(O)c1nc2ccccc2c(=O)n1Cc1cn(-c2ccccc2)nn1", "organism": "Nakaseomyces glabratus", "test": "microbial growth, broth dilution", "system": "ATCC90030", "setting": "24 h", "quantity": "IC50", "value": "566 µg/mL"}
{"Compound": "C/C(O)=C1\\C(=O)C(CC(C)C)N(C(=O)C=Cc2ccccc2)C1=O (centres unmarked)", "organism": "Proteus vulgaris", "test": "microbial growth", "system": "ATCC33420", "quantity": "MIC", "value": "> 200 µg/mL"}
{"Compound": "C[C@@H](c1ncncc1F)[C@](O)(Cn1cncn1)c1ccc(F)cc1F", "organism": "Acanthamoeba polyphaga", "test": "parasite growth, resazurin", "setting": "96 h", "quantity": "IC50", "value": "28.9 µM"}
{"Compound": "O=C(O)c1cn(C2CC2)c2cc(N3CCNCC3)c(F)cc2c1=O", "organism": "Bacillus subtilis", "test": "microbial killing, broth dilution", "quantity": "MBC", "value": "0.5 µg/mL"}
{"Compound": "O=C(O)c1nc2ccccc2c(=O)n1Cc1cn(-c2ccccc2F)nn1", "organism": "Nakaseomyces glabratus", "test": "microbial growth, broth dilution", "system": "ATCC90030", "setting": "24 h", "quantity": "IC50", "value": "174 µg/mL"}
{"Compound": "Cc1c(NN=C2SC(C(C#N)=Cc3ccccc3)=NC2=O)c(=O)n(-c2ccccc2)n1C", "organism": "Bacillus subtilis", "test": "microbial growth, well diffusion", "setting": "100000 µg/mL", "quantity": "inhibition zone", "value": "17 mm"}
{"Compound": "Cc1ccccc1-n1cc(Cn2c(C(=O)O)nc3ccccc3c2=O)nn1", "organism": "Nakaseomyces glabratus", "test": "microbial growth, broth dilution", "system": "ATCC90030", "setting": "24 h", "quantity": "IC50", "value": "358 µg/mL"}
